Laboratory results from ChEMBL document CHEMBL3085641, “Development of thiophenic analogues of benzothiadiazine dioxides as new powerful potentiators of 2-amino-3-(3-hydroxy-5-methylisoxazol-4-yl)propionic acid (AMPA) receptors” (J Med Chem, 2013).
pEC50: −log10 of the molar value. Active and inactive are the calls of the source. The calls are words filed in the database; no cut-off is given here.

How the values were obtained:
Rattus norvegicus [1] = species: Rattus norvegicus; assay: Positive allosteric modulation of rat cortex AMPA receptor expressed in Xenopus laevis oocytes assessed as potentiation of (S)-AMPA-induced current amplitude at 10 uM by voltage clamp technique relative to (S)-AMPA; format: cell-based
Procedure, shortened: (§1)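 Two-electrode voltage clamp at room temperature on Xenopus laevis oocytes expressing rat cortex poly(A+) mRNA, using 10 μM (S)-AMPA. Oocytes were pre-screened with 100 μM S22286, applied 45 s before, 30 s during and 30 s after AMPA; those with under 130-fold potentiation were excluded. Read-outs were drug concentrations for 2-fold or 5-fold current increase, EC50, and maximal effect as % of the AMPA current; n ≥ 3.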

Rattus norvegicus [2] = species: Rattus norvegicus; assay: Positive allosteric modulation of rat cortex AMPA receptor expressed in Xenopus laevis oocytes assessed as concentration required to 2 fold potentiation of (S)-AMPA-induced current amplitude by voltage clamp technique; format: cell-based; procedure, shortened: as §1
Rattus norvegicus [3] = species: Rattus norvegicus; assay: Positive allosteric modulation of rat brain AMPA receptor assessed as potentiation of 2 fold of (S)-AMPA-induced current amplitude by FlipR method
Procedure, shortened: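 Primary neuron cultures from rat embryonic cortex were stimulated with 300 μM AMPA. Membrane depolarization was read with a fluorescent membrane-potential dye in an imaging plate reader. Reported value is the drug concentration doubling the AMPA-induced fluorescence; n = 3, mean ± SEM (some n = 2).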

Rattus norvegicus [4] = species: Rattus norvegicus; assay: Positive allosteric modulation of AMPA receptor in rat hippocampal CA1 region assessed as potentiation of AMPA-induced excitatory postsynaptic field potential amplitude in CA1 region at 10 uM relative to basal value; format: tissue-based; conditions: Hippocampus
Procedure, shortened: (§2)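 Rat hippocampal slices were perfused with medium containing 1.2 mM Mg2+. EPSfPs were evoked in CA1 by Schaffer collateral stimulation, with compound at 10 μM. Area, amplitude and half-width were each normalized to the pre-application value (100%); n = 3.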

Rattus norvegicus [5] = species: Rattus norvegicus; assay: Positive allosteric modulation of AMPA receptor in rat hippocampal CA1 region assessed as potentiation of AMPA-induced excitatory postsynaptic field potential area in CA1 region at 10 uM relative to basal value; format: tissue-based; conditions: Hippocampus; procedure, shortened: as §2
Mus musculus [6] = assay: Acute toxicity in mouse assessed as convulsion followed by apathy at 30 mg/kg, po; format: organism-based; set-up: dose 30 mg/kg, route oral; conditions: in vivo
Procedure, shortened: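 Irwin screen for acute neurotoxicity in mice: single oral dose of 30 mg/kg, then behavioural and physiological state recorded (convulsions, apathy, body temperature). Five animals per compound.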

Rattus norvegicus [7] = species: Rattus norvegicus; assay: Positive allosteric modulation of AMPA receptor in rat hippocampal CA1 region assessed as potentiation of AMPA-induced excitatory postsynaptic field potential half-width in CA1 region at 10 uM relative to basal value; format: tissue-based; conditions: Hippocampus; procedure, shortened: as §2
Rattus norvegicus [8] = assay: Positive allosteric modulation of AMPA receptor in Wistar rat dentate gyrus assessed as increase in field excitatory postsynaptic potential amplitude at 30 mg/kg, ip after 1 hr; format: functional, organism-based; set-up: dose 30 mg/kg
Procedure, shortened: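 Anesthetized Wistar rats received 30 mg/kg ip. EPSfPs were recorded in the hippocampal dentate gyrus, with amplitude averaged over four stimuli. Values were normalized to the mean response during the 1 h baseline before injection (100%). One hour after injection, LTP was induced by tetanic stimulation and EPSfPs were followed for 3 h.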

Rattus norvegicus [9] = species: Rattus norvegicus; assay: Positive allosteric modulation of rat cortex AMPA receptor expressed in Xenopus laevis oocytes assessed as concentration required to 5 fold potentiation of (S)-AMPA-induced current amplitude by voltage clamp technique; format: cell-based; procedure, shortened: as §1
Mus musculus [10] = assay: Toxicity in mouse assessed as hypothermia at 30 mg/kg, po after 30 mins; format: organism-based; set-up: dose 30 mg/kg, route oral; conditions: in vivo, 0.5 h
Procedure, shortened: (§3)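 Irwin test in mice: a single oral dose of 30 mg/kg, five animals per compound. Behavioural and physiological changes were recorded, including body temperature at 30 min post-dose.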

Mus musculus [11] = assay: Cognitive enhancing effect in CD-1 mouse assessed as recognition of familiar object at 0.3 to 1 mg/kg, po after 1 hr by object recognition test; format: functional, organism-based
Procedure, shortened: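 Three-session object recognition test in CD1 mice, with a 24 h interval between sessions. Dosing was oral, 1 h before each session. Read-out was a discrimination index: exploration time of the new object minus that of the familiar object in the last session. n = 13; one-way ANOVA versus control.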

[12] = Positive allosteric modulation of rat cortex AMPA receptor expressed in Xenopus laevis oocytes assessed as potentiation of (S)-AMPA-induced current amplitude by voltage clamp technique; format: cell-based; procedure, shortened: as §1
Rattus norvegicus [13] = assay: Positive allosteric modulation of AMPA receptor in Wistar rat dentate gyrus assessed as increase in tetanus-induced field excitatory postsynaptic potential amplitude at 30 mg/kg, ip administered 1 hr prior to tetanus challenge measured after 3 hrs relative to vehicle-treated control; format: functional, organism-based; set-up: dose 30 mg/kg
Procedure, shortened: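 Anaesthetised Wistar rats, 30 mg/kg ip. Field EPSPs recorded in hippocampal dentate gyrus, each amplitude the average of four stimuli. Values normalised to the mean of the 1 h baseline before injection, taken as 100%. LTP induced by tetanic stimulation 1 h after injection, then EPSPs followed for 3 h.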

Rattus norvegicus [14] = species: Rattus norvegicus; assay: Positive allosteric modulation of AMPA receptor in Wistar rat hippocampus assessed as potentiation of (S)-AMPA-induced [3H]-NA release at 300 uM relative to (S)-AMPA
Procedure, shortened: (§4)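 Transverse hippocampal slices (300 μm) were loaded with [3H]noradrenaline ([…]) for 30 min at 37 °C, rinsed, then superfused with Krebs buffer, (S)-AMPA, or (S)-AMPA plus compound. Superfusate was collected in 5 min fractions and counted by scintillation. Fractional release was normalized to total radioactivity in all fractions plus tissue. Compound alone was compared with basal DMSO release, and co-application with (S)-AMPA alone (100%).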

Rattus norvegicus [15] = species: Rattus norvegicus; assay: Agonist activity at AMPA receptor in Wistar rat hippocampus assessed as [3H]-NA release at 300 uM relative to control; procedure, shortened: as §4
Mus musculus [16] = assay: Toxicity in mouse assessed as hypothermia at 30 mg/kg, po; format: organism-based; set-up: dose 30 mg/kg, route oral; conditions: in vivo; procedure, shortened: as §3
Mus musculus [17] = assay: Toxicity in mouse assessed as reduction in body temperature at 30 mg/kg, ip; format: organism-based; set-up: dose 30 mg/kg, route intraperitoneal; conditions: in vivo

O=S1(=O)NCN(CCF)c2c(Cl)sc(Cl)c21
Emax (Rattus norvegicus [1]): > 485% | Activity (Rattus norvegicus [2]): 113 µM | Activity (Rattus norvegicus [3]): > 100 µM

O=S1(=O)N=CN(CCF)c2cc(Cl)sc21
Emax (Rattus norvegicus [1]): 204% | Activity (Rattus norvegicus [2]): > 300 µM | Activity (Rattus norvegicus [3]): > 100 µM

O=S1(=O)N=CN(CC(F)F)c2cc(Cl)sc21
Activity (Rattus norvegicus [3]): 100 µM

CCN1C=NS(=O)(=O)c2cc(Cl)sc21
Activity (Rattus norvegicus [3]): > 100 µM

O=S1(=O)N=CNc2c(Cl)sc(Cl)c21
Activity (Rattus norvegicus [2]): > 100 µM

CN1CNS(=O)(=O)c2sc(Cl)cc21
Emax (Rattus norvegicus [1]): > 462% | Activity (Rattus norvegicus [2]): 36 µM

O=S1(=O)NCN(CCF)c2cc(Cl)sc21
Activity (Rattus norvegicus [4]): 33.7% | Emax (Rattus norvegicus [1]): 5600% | Activity (Rattus norvegicus [5]): 9.3% | Activity (Mus musculus [6]): Toxic | Activity (Rattus norvegicus [2]): 2 µM | Activity (Rattus norvegicus [3]): 3.32 µM

CCN1CNS(=O)(=O)c2cc(Cl)sc21
Activity (Rattus norvegicus [7]): 11.7% | Activity (Rattus norvegicus [4]): 3.7% | Activity (Rattus norvegicus [8]): Active | Activity (Rattus norvegicus [9]): 24 µM | Emax (Rattus norvegicus [1]): 2830% | Activity (Mus musculus [10]): Non-toxic | Activity (Mus musculus [11]): Active | Activity (Rattus norvegicus [5]): 18.3% | pEC50 [12]: 4.96 | Activity (Rattus norvegicus [2]): 4.4 µM | Activity (Rattus norvegicus [3]): 10.4 µM | Activity (Rattus norvegicus [13]): Active | Activity (Rattus norvegicus [14]): 281% | Activity (Rattus norvegicus [15]): 34%

CN1CNS(=O)(=O)c2c(Cl)sc(Cl)c21
Emax (Rattus norvegicus [1]): 2920% | Activity (Rattus norvegicus [2]): 5.4 µM

O=S1(=O)N=CN(CC(F)F)c2c(Cl)sc(Cl)c21
Activity (Rattus norvegicus [3]): > 100 µM

O=S1(=O)NCN(CCCF)c2cc(Cl)sc21
Emax (Rattus norvegicus [1]): > 3780% | Activity (Rattus norvegicus [2]): 12 µM | Activity (Rattus norvegicus [3]): > 45.7 µM

CCN1C=NS(=O)(=O)c2sc(Cl)cc21
Emax (Rattus norvegicus [1]): > 175% | Activity (Rattus norvegicus [2]): 172 µM | Activity (Rattus norvegicus [3]): > 100 µM

CCCN1CNS(=O)(=O)c2sc(Cl)cc21
Emax (Rattus norvegicus [1]): 2090% | Activity (Rattus norvegicus [2]): 15 µM | Activity (Rattus norvegicus [3]): 25.1 µM

CCN1C=NS(=O)(=O)c2c(Cl)sc(Cl)c21
Emax (Rattus norvegicus [1]): > 1000% | Activity (Rattus norvegicus [2]): 42 µM

CCCN1C=NS(=O)(=O)c2c(Cl)sc(Cl)c21
Activity (Rattus norvegicus [3]): > 100 µM

CN1C=NS(=O)(=O)c2sc(Cl)cc21
Activity (Rattus norvegicus [2]): > 166 µM | Activity (Rattus norvegicus [3]): > 100 µM

CN1C=NS(=O)(=O)c2c(Cl)sc(Cl)c21
Emax (Rattus norvegicus [1]): > 413% | Activity (Rattus norvegicus [2]): 81 µM

O=S1(=O)NCN(CC(F)F)c2c(Cl)sc(Cl)c21
Emax (Rattus norvegicus [1]): > 227% | Activity (Rattus norvegicus [2]): 235 µM | Activity (Rattus norvegicus [3]): > 100 µM

O=S1(=O)NCNc2cc(Cl)sc21
Emax (Rattus norvegicus [1]): 253% | Activity (Rattus norvegicus [2]): 216 µM | Activity (Rattus norvegicus [3]): > 100 µM

CCCN1CNS(=O)(=O)c2c(Cl)sc(Cl)c21
Emax (Rattus norvegicus [1]): > 126% | Activity (Rattus norvegicus [2]): > 300 µM | Activity (Rattus norvegicus [3]): > 100 µM

CC(C)N1CNS(=O)(=O)c2sc(Cl)cc21
Emax (Rattus norvegicus [1]): 217% | Activity (Rattus norvegicus [2]): 4.2 µM | Activity (Rattus norvegicus [3]): 9.55 µM

O=S1(=O)NCNc2c(Cl)sc(Cl)c21
Emax (Rattus norvegicus [1]): > 973% | Activity (Rattus norvegicus [2]): 72 µM | Activity (Rattus norvegicus [3]): > 100 µM

O=S1(=O)N=CN(CCCF)c2cc(Cl)sc21
Emax (Rattus norvegicus [1]): 107% | Activity (Rattus norvegicus [2]): > 300 µM | Activity (Rattus norvegicus [3]): 100 µM

O=S1(=O)NCN(CC(F)F)c2cc(Cl)sc21
Activity (Rattus norvegicus [7]): 14.3% | Activity (Rattus norvegicus [4]): 15.3% | Activity (Mus musculus [16]): 60% | Emax (Rattus norvegicus [1]): 2560% | Activity (Rattus norvegicus [5]): 22.7% | Activity (Rattus norvegicus [2]): 1.6 µM | Activity (Rattus norvegicus [3]): 2.9 µM

CCCN1C=NS(=O)(=O)c2sc(Cl)cc21
Emax (Rattus norvegicus [1]): 2070% | T (Mus musculus [17]): 4.6 °C | Activity (Rattus norvegicus [3]): > 100 µM

O=S1(=O)N=CN(CF)c2cc(Cl)sc21
Activity (Rattus norvegicus [3]): > 100 µM

CCN1CNS(=O)(=O)c2c(Cl)sc(Cl)c21
Emax (Rattus norvegicus [1]): > 955% | Activity (Rattus norvegicus [2]): 71 µM | Activity (Rattus norvegicus [3]): > 55 µM

CC(C)N1C=NS(=O)(=O)c2sc(Cl)cc21
Emax (Rattus norvegicus [1]): > 277% | Activity (Rattus norvegicus [2]): > 100 µM | Activity (Rattus norvegicus [3]): > 100 µM

CCN1CNS(=O)(=O)c2sc(Cl)cc21
Activity (Rattus norvegicus [9]): 18.5 µM | Emax (Rattus norvegicus [1]): 2270% | pEC50 [12]: 5.04 | Activity (Rattus norvegicus [2]): 3.6 µM

O=S1(=O)N=CN(CCF)c2c(Cl)sc(Cl)c21
Emax (Rattus norvegicus [1]): > 2330% | Activity (Rattus norvegicus [2]): 26.5 µM | Activity (Rattus norvegicus [3]): 20.3 µM
